In the library only some 1.1% were active in any assay of this set; here they are far more common.
FAS-TE inh = FAS thioesterase (human) inhibition. inhibition, % at 15 µM. AID 602261. actives 0.67% (n = 360,000). P49327. recombinant FAS-TE, OMFH fluorogenic substrate, fluorescence endpoint;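 active = compounds whose normalised, plate-corrected inhibition of enzyme fluorescence in the single-dose primary screen is 50% or more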;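 also: 0% = DMSO with enzyme and 100% = substrate without enzyme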
SENP1 inh = SENP1 (human) catalytic domain inhibition; recombinant SENP1 catalytic domain, CyPet-SUMO1-YPet FRET cleavage; inhibition, % at 10 µM; actives 0.21% (n = 360,000); AID 624204;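 active = inhibition at least 30% at 10 µM, raw YFP signal under a set limit, fluorescence ratio 0.5 to 1.5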;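 also: 0% = enzyme with DMSO and 100% = no enzyme wells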
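Material – human SENP1 catalytic domain · Input – SENP1 enzyme, 20 pM final · Compound dosing – single concentration of 10 µM compound, 0.5% DMSO final · Timing – enzyme reaction for 50 min at room temperature, dark · Measured by – FRET fluorescence in CFP and YFP emission channels · Control set – no-enzyme wells low, DMSO-plus-enzyme wells high control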
Arrestin-AP2 inh = human beta-arrestin and AP2 interaction inhibition; inhibition, % at 10 µM; actives 0.31% (n = 340,000); FITC-arrestin peptide / GST-AP2 beads, flow cytometry; AP2 beta2 appendage carries R879A mutation; AID 504490;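 active = inhibition above a set limit, near 3 SD of compounds lacking own fluorescence, cut at about 54% in these data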;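 also: plate controls were DMSO wells for no effect and 5 µM unlabelled arrestin peptide for full effect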
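System: GST-AP2 R879A glutathione beads | Also added: FITC-arrestin peptide, 50 nM | Times: 12 min plus 1 h, RT | Signal: Bead flow cytometry, FITC channel | Buffer or medium: PBS with 0.05% Tween 20 and 0.1% BSA | Read-out basis: Percent drop in bead-associated FITC signal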
JMJD2C inh = human JMJD2C demethylase inhibition. inhibition, % at 2.35 µM. Q9H3R0. AID 2099. actives 0.069% (n = 330,000). GST-JMJD2C(1-420) H3K9me3 demethylation, DELFIA europium;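 active = more than half of a compound's replicate wells show inhibition beyond 50%, single wells judged on their own value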;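 also: signal counts dimethyl H3K9 product captured on neutravidin plate; 0% = median of DMSO wells and 100% = 0.3 times that DMSO median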
FAS-TE inh conf = confirmation of human fatty acid synthase thioesterase inhibitors. inhibition, % at 15 µM. AID 624325. recombinant FAS-TE, OMFH fluorogenic substrate, fluorescence. actives 45% (n = 2,300). shares compounds with FAS-TE inh;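 active = compounds inhibiting the enzyme by at least 50% at 15 µM in any one of the replicates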;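 also: 0% = enzyme with DMSO only and 100% = wells lacking enzyme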
Starred values were filed as active, the others as inactive; . = not tested or not shown.

SMILES	FAS-TE inh	SENP1 inh	Arrestin-AP2 inh	JMJD2C inh	FAS-TE inh conf
Cc1cc(Br)ccc1NC(=O)CN(C)C(=O)c1cc([N+](=O)[O-])ccc1N1CCOCC1	63.8*	0.4	1.2	2.1	77.0*
Cc1nc2ccc([N+](=O)[O-])cc2c(=O)n1Cc1ccccc1Br	71.0*	-0.2	-2.0	35.6	29.2
COc1ccc2c(c1)C=C(C(=O)NCc1ccc(Cl)cc1)CO2	26.0	-12.8	5.9	-1.0	.
O=C(CSc1ncnc2c1cnn2-c1ccccc1)NC1CCS(=O)(=O)C1 (stereo not given)	64.0*	-2.3	-11.1	10.4	72.2*
CC(C)(C)NC(=O)C(c1c[nH]c2ccccc12)N(C(=O)Cn1nnc(-c2ccc(Cl)cc2)n1)c1ccccc1F (stereo not given)	44.6	-0.2	.	0.2	.
Cc1ccc2c(c1)NC(=O)[C@@]1(C)[C@@H](c3ccccc3)[C@H]3COc4ccccc4[C@@H]3N1C2=O	67.8*	-0.8	-3.8	0.0	27.2
C[C@H]1CCCCO[C@@H](CN(C)S(=O)(=O)c2ccc(F)cc2)[C@@H](C)CN([C@@H](C)CO)C(=O)c2cc(NC(=O)Nc3ccc4c(c3)OCO4)ccc2O1	9.0	-0.2	.	.	.
O=C(Nc1c2c(nn1-c1ccccc1)CS(=O)(=O)C2)c1cc2ccccc2o1	-2.5	1.3	22.3	-1.0	.
CN(C)CCCNS(=O)(=O)c1ccc(N2CCC(c3ccc(Cl)cc3)=N2)cc1	.	.	.	8.4	.
O=C(O)/C=C/C(=O)Nc1ccccc1C(=O)OCC(=O)c1ccc2c(c1)OCCO2	-1.7	-1.9	-6.3	.	.
CCOC1=C2CN(S(=O)(=O)c3ccc(C)cc3)[C@H](c3ccccc3)C[C@H]2[C@H]2C(=O)N(c3ccccc3)C(=O)[C@H]2C1	59.0*	-0.4	.	.	29.0
Cc1ccc(SCC(=O)OCC(=O)NCc2ccco2)cc1	-7.9	2.3	-4.0	-4.4	.
COc1ccc(CC(=O)N(C)Cc2ccc(C(C)(C)C)cc2)cc1S(=O)(=O)N1CCOCC1	80.3*	-0.7	0.3	-1.3	82.1*
O=C1OCCN1C(=O)[C@H]1[C@H](c2ccccc2)C(c2ccc(F)cc2)=NN1c1ccc(Br)cc1	98.4*	-62.6	12.3	.	17.7
CCOC(=O)c1c2c3c(cccc3[nH]c1=O)C(=O)c1ccccc1-2	-4.7	-0.7	44.6	-10.1	.
Cc1cccn2c(=O)c(/C=C(\C#N)S(=O)(=O)c3ccccc3)c(N3CCN(Cc4ccccc4)CC3)nc12	13.7	-56.4	-5.4	4.0	.
Cc1ccc(C2CC(c3ccc(Br)cc3)=NN2C(=O)CSC2=NN3CCCC(=O)N=C3S2)cc1 (stereo not given)	54.2*	2.5	-1.2	-77.1	9.5
COC(=O)[C@]1(Cc2ccccc2)N[C@H](c2ccc(-c3ccccc3)cc2)[C@@H]2C(=O)N(C)C(=O)[C@@H]21	55.6*	1.5	-3.2	-0.9	10.3
Cc1cc(C)c2cc(C)c(SCC(=O)NCc3ccco3)nc2c1	19.9	-0.7	0.2	2.0	.
Cc1nnc(Sc2cc(NCCCO)c([N+](=O)[O-])c3nonc23)s1	62.7*	-8.6	1.3	-3.4	69.5*
Cc1ccc(S(=O)(=O)N(C)C)cc1-n1c(SCC(=O)Nc2ccccc2)nc2ccccc2c1=O	51.8*	0.8	41.5	-5.3	32.5
COc1ccccc1Nc1cc(C(=O)NCc2cccnc2)c2ccccc2n1	2.6	-4.1	2.9	-4.6	.
COc1cc2ncc(S(=O)(=O)c3ccccc3)c(N3CCC4(CC3)OCCO4)c2cc1OC	81.7*	-0.5	5.0	-1.9	82.3*
O=C(NCCCC1CCCC1)C1CCC(=O)N(Cc2cccc(F)c2)C1 (stereo not given)	9.2	-0.9	47.5	-17.1	.
COc1cccc(NC(=O)CN(C)C(=O)c2cc(-c3ccc(C)o3)nc3ccccc23)c1	1.9	-6.8	7.8	-1.8	.
CC(C)CCNC(=O)c1cc2c(s1)-c1ccccc1S(=O)(=O)C2	5.2	-22.3	-3.4	-3.1	.
COc1ccc(CCN(Cc2ccccn2)C(=S)Nc2cccc(SC)c2)cc1OC	0.5	-1.4	-11.9	-0.1	.
CCOC(=O)c1c(NC(=O)CSc2nnc(-c3cccc(C)c3)n2CC)sc(C(C)=O)c1C	36.6	11.6	7.7	-15.5	.
COc1ccc(C(=O)COC(=O)c2cc([N+](=O)[O-])ccc2N2CCOCC2)c(OC)c1	74.6*	0.9	19.3	-0.1	75.3*

Screening data: PubChem BioAssay, several laboratories
